From PubChem
CHO parental Ca = ATP-evoked calcium signal inhibitors, parental CHO, primary screen, counter-screen for OX1R antagonist project, cell-based, fluorescence, Fluo-8 calcium dye; parental CHO-K1, ATP-induced calcium, Fluo-8 fluorescence; inhibition, % at 5.6 µM; 0.63% of 330,000 active; AID 463079, 2010;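 active = inhibition above that plate's mean sample inhibition plus 3 SD, cut at about 26% in these data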
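Assay system – parental CHO cells · Reagent – ATP stimulus · Detection – intracellular calcium via Fluo-8 no-wash fluorescent dye · Evaluation – percent inhibition of ATP-evoked calcium rise, normalized to controls · Controls – ATP wells versus no-ATP DMSO wells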
TRPML3 ag = human TRPML3 channel agonists, primary screen, cell-based, HEK293 TRPML3-YFP, Fluo-8 calcium fluorescence, 3 µM | 0.29% of 220,000 active | 100% = the carbachol control signal | activation, % at 3 µM;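 active = activation above its plate's cutoff, the mean activation of the plate's test wells plus 3 SD, cut at about 12% in these data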
Target sequence (Q8TDD5 whole entry, looked up): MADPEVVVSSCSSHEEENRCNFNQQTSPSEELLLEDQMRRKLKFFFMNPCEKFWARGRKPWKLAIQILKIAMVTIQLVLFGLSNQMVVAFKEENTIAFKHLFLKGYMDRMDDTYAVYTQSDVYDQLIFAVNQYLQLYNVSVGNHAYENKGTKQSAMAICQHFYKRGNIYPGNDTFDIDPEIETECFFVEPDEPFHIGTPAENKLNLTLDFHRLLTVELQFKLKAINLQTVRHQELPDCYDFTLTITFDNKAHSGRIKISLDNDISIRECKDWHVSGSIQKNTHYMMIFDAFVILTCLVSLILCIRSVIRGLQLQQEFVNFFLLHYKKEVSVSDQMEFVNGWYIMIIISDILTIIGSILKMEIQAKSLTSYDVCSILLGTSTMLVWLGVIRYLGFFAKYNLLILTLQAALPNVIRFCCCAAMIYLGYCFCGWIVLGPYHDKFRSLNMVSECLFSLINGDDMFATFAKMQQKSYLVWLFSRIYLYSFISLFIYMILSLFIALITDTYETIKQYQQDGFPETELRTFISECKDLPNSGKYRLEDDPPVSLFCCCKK
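Test system: HEK293 cells stably carrying human TRPML3-YFP; Doses: single dose, 3 µM final nominal compound, 0.3% DMSO final; Schedule: dye loading 1 h 37 °C then 30 min ambient, 125 s read; Technique: Fluo-8 calcium fluorescence; Benchmarks: high control carbachol 87 µM, low control DMSO.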
OX1R antag-1 = antagonists of human orexin 1 receptor (OX1R); 1.8% of 330,000 active; AID 485270, 2010; Orexin/Hypocretin receptor type 1 (Homo sapiens), O43613; OX1R-expressing cells, FRET antagonist read-out; inhibition, % at 6.6 µM; in the data active = inhibition mostly above about 38%, no sharp cut-off; inactive = mostly below about 40%
zfTRPN1 agonist = zebrafish TRPN1 channel agonists, primary screen, cell-based, HEK293, calcium fluorescence | HEK293 zebrafish TRPN1-YFP, Fluo-8 calcium fluorescence; 100% = response to 87 µM carbachol | activation, % at 3 µM | 0.18% of 220,000 active | AID 1424, 2008;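 active = activation above its plate's cutoff, the mean activation of test wells on that plate plus 3 SD, cut at about 19% in these data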
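Assay system: Zebrafish TRPN1-YFP in HEK293 cells | Incubation: Dye loading 1 h at 37 °C, then 30 min room temperature | Measured by: Kinetic Fluo-8 fluorescence, ex 470-495, em 515-575 nm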
OX1R antag-2 = OX1R (HCRTR1) antagonists, primary screen, fluorescence, CHO/OX1R cells, Fluo-8 calcium, orexin A; Orexin/Hypocretin receptor type 1 (Homo sapiens), O43613; Fluo-8 calcium fluorescence; inhibition, % at 5 µM; 0.43% of 330,000 active; AID 434989, 2010;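 active = inhibition above its plate's threshold, mean inhibition of all tested compounds on the plate plus 3 SD, cut at about 37% in these data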
Large screens that a line does not name were inactive. Compounds with a hit are over-represented: about 2.5% of the library has one in this group of screens.

O=C(N/N=C/c1cccnc1)C1CC1(c1ccccc1)c1ccccc1 (stereo not given)	none
Cc1ccc(S(=O)(=O)NCCOc2nc(N(C)C)nc(N3CCOCC3)n2)cc1	OX1R antag-1 48
CS(=O)(=O)c1ccc(CNC(=O)C2(C(F)(F)F)C/C(=C\Cc3ccccc3)CCCO2)cc1 (stereo not given)	none (no result: TRPML3 ag, zfTRPN1 agonist)
O=S(=O)(c1ccccc1)N1CCC(O)(CSc2ccc(Cl)cc2)CC1	CHO parental Ca 62, OX1R antag-2 46
CCn1c2ccccc2c2cc(NC(=O)c3ccc(Br)o3)ccc21	OX1R antag-1 85, OX1R antag-2 48
Cc1c(C)c2ccc(OCC(=O)NCCCn3ccnc3)cc2oc1=O	none (no result: TRPML3 ag, zfTRPN1 agonist)
O=C(c1cccs1)N1CCN=C1SCc1ccc(F)cc1	none
CCc1ccc(NC(=O)CCC(=O)c2ccc(C)cc2)cc1	CHO parental Ca 31.5 (no result: TRPML3 ag, zfTRPN1 agonist)
COc1cccc(NC2=Nc3cccc4cccc2c34)c1	OX1R antag-1 72
CCCCn1c(N)c(N(CCOC)C(=O)c2ccc(NC3CC3)c([N+](=O)[O-])c2)c(=O)[nH]c1=O	OX1R antag-1 47 (no result: TRPML3 ag, zfTRPN1 agonist)
Cc1c(Cl)cccc1NC(=S)N1CCCN(Cc2ccc(F)cc2)C1	CHO parental Ca 32.8
Cc1ccc(C(=O)c2c3ccc([N+](=O)[O-])cc3[n+]([O-])n2CCC(N)=O)cc1	OX1R antag-1 62 (no result: TRPML3 ag, zfTRPN1 agonist)
CCCCNc1ccc2c3c(cccc13)C(=O)N(CCCC)C2=O	TRPML3 ag 154, zfTRPN1 agonist 283 (no result: CHO parental Ca, OX1R antag-1, OX1R antag-2)
CC1CCCC(C)N1C(=O)Cn1cnc2cc([N+](=O)[O-])ccc2c1=O (stereo not given)	OX1R antag-1 114
COn1c(=O)c(-c2ccccc2)[n+]([O-])c2ccccc21	OX1R antag-1 42 (no result: TRPML3 ag, zfTRPN1 agonist)
Nc1cc(=O)[nH]c(SCC(=O)Nc2ccc(N3CCCCC3)cc2)n1	none (no result: TRPML3 ag, zfTRPN1 agonist)
O=Cc1ccc(N2CCCC2)c([N+](=O)[O-])c1	none
O=C(Nc1ccc(C2SCCS2)cc1)c1ccccc1	none
Cc1cc(C)c(C)c(S(=O)(=O)NCC(=O)Nc2ccc(F)cc2)c1C	none (no result: TRPML3 ag, zfTRPN1 agonist)
O=C(CNS(=O)(=O)c1cccc(Cl)c1)Nc1ccc(-c2nc3ccccc3s2)cc1	none
Cc1cc(CNCc2c(C(=O)N3CCCCCCC3)nc3ccc(Cl)cn23)nn1C	none
Cn1cccc1/C=N/NC(=O)c1sc2ccccc2c1Cl	OX1R antag-1 73.7
CC(C)(C)c1ccc(Cn2cnc(-c3ccc([N+](=O)[O-])cc3)c2)cc1	CHO parental Ca 42
COCCn1c(=O)[nH]c2cc(C(=O)Nc3cc(C)cc(C)c3)ccc2c1=O	none (no result: TRPML3 ag, zfTRPN1 agonist)
CCCN(CCC)CCCNC(=O)C1CCN(S(=O)(=O)c2cccc3nsnc23)CC1	OX1R antag-1 40 (no result: TRPML3 ag, zfTRPN1 agonist)
Cc1ccc(C2(C)NC(=O)N(CC(=O)Nc3ccccc3N3CCCC3)C2=O)cc1 (stereo not given)	none (no result: TRPML3 ag, zfTRPN1 agonist)
Cc1nn(C)c(C)c1NC(=O)COc1ccc(Cl)cc1Br	none (no result: TRPML3 ag, zfTRPN1 agonist)
Fc1ccccc1COc1ccc(C(=S)N2CCCC2)cc1	none (no result: TRPML3 ag, zfTRPN1 agonist)
Cc1ccc(N=Nc2c(=O)[nH]n3c(=O)cc(C)[nH]c23)cc1	OX1R antag-1 55
COc1ccc(-c2noc(CSc3nnc(Cc4ccccc4)n3-c3cccc(C)c3)n2)cc1OC	OX1R antag-1 39
COCCN(C(=O)CNC(=O)c1cccs1)C(C(=O)NC(C)(C)C)c1ccccc1 (stereo not given)	none
Cc1ccc(CC(=O)Nc2nc3ccccc3s2)cc1	none
COc1ccc(S(=O)(=O)N2CCOCC2)cc1NC(=O)c1sccc1C	none (no result: TRPML3 ag, zfTRPN1 agonist)
O=C(CCN=C1NS(=O)(=O)c2ccccc21)OCc1nnc(-c2ccc([N+](=O)[O-])cc2)o1	OX1R antag-1 63.1 (no result: TRPML3 ag, zfTRPN1 agonist)
O=C(Nc1cc(-c2ccccc2)[nH]n1)c1ccc(Cl)cc1	none
COc1ccccc1C(=O)NCCC(=O)N(C)CC(=O)Nc1ccc(Cl)cc1	none (no result: TRPML3 ag, zfTRPN1 agonist)
O=C(NNC(=O)c1ccccc1O)c1ccc(-c2ccc([N+](=O)[O-])cc2)o1	OX1R antag-1 55 (no result: TRPML3 ag, zfTRPN1 agonist)
O=C(N/N=C/c1ccccn1)c1sc2ccccc2c1Cl	OX1R antag-1 64.0
O=C(CCNC(=O)c1ccccc1Cl)Nc1cc(S(=O)(=O)N2CCOCC2)ccc1N1CCCC1	none
COCCOC1CCN(C(=O)c2cc(COc3ccc(-n4cncn4)cc3)on2)CC1	none (no result: TRPML3 ag, zfTRPN1 agonist)
CC(C)(C)N(Cc1ccccc1)C(=O)COC(=O)C1CCCCC1	none (no result: TRPML3 ag, zfTRPN1 agonist)
O=C(CN1C(=O)/C(=C\c2cccc(Cl)c2)Oc2ccccc21)N1CCN(c2ccccn2)CC1	none
COc1ccccc1CNc1ncnc2sccc12	CHO parental Ca 41, OX1R antag-1 47 (no result: TRPML3 ag, zfTRPN1 agonist)
CC(=O)N1CCN(c2ccccc2NC(=O)COc2ccccc2C)CC1	none
O=C(COC(=O)c1cccs1)c1ccc2c(c1)OCCO2	none
O=C(CCN1CCOCC1)NNC(=O)c1ccc([N+](=O)[O-])cc1[N+](=O)[O-]	OX1R antag-1 49 (no result: TRPML3 ag, zfTRPN1 agonist)
O=C(NCC(c1ccco1)N1CCOCC1)c1ccccc1 (stereo not given)	none (no result: TRPML3 ag, zfTRPN1 agonist)
CN1CCCN(C(=O)c2ccc(Cl)c(S(=O)(=O)N(C)c3ccccc3)c2)CC1	none
Cc1c(/C=N\NC(=O)c2ccc([N+](=O)[O-])cc2)cnn1C	none
CC1Cc2ccccc2N1c1ncnc2nc[nH]c12 (stereo not given)	OX1R antag-1 74
CCOC(=O)c1c(CSc2ccc(CC)cc2)oc2ccc(O)c(CN(C)C)c12	CHO parental Ca 67 (no result: TRPML3 ag, zfTRPN1 agonist)
Cc1cc(C(=O)NC2CC(C)(C)Cc3c2cnn3-c2cccc(F)c2)n(C)n1 (stereo not given)	none (no result: TRPML3 ag, zfTRPN1 agonist)
Cc1ccc(C)c(C(=O)CN2C(=O)NC3(CCCCCCC3)C2=O)c1	none
Cc1ccc(SCC(=O)NCC2COc3ccccc3O2)cc1 (stereo not given)	none (no result: TRPML3 ag, zfTRPN1 agonist)
CCN(CC)S(=O)(=O)c1ccc(C(=O)NC(C)(C)C)cc1	none
CCOC(=O)c1ccc(-c2ccc3c(=O)c4ccccc4n(C)c3c2)cc1F	OX1R antag-1 66 (no result: TRPML3 ag, zfTRPN1 agonist)
Cc1ccc(-c2[nH]nc(N)c2N=Nc2ccccc2C)cc1	CHO parental Ca 56
CCc1ccc(C2C(C#N)=C(N)N(N(C)C)C3=C2C(=O)CCC3)cc1 (stereo not given)	none (no result: TRPML3 ag, zfTRPN1 agonist)
CCn1c(SCc2nc(-c3ccc(OC)c(OC)c3)no2)nnc1-c1cccs1	OX1R antag-1 45
CCOc1ccc(NC(=O)CN(C)C(=O)C2CSC3(C)CCC(=O)N23)cc1OCC (stereo not given)	none (no result: TRPML3 ag, zfTRPN1 agonist)
O=C(N/N=C/c1ccc([N+](=O)[O-])o1)c1sc2ccccc2c1Cl	none
CCOCCCNC(=O)/C(C#N)=C/c1cc(OC)c(O)c([N+](=O)[O-])c1	OX1R antag-1 41.5
